This is an account of results in paper PMC3446773 (Cancer research, 2009).

The target of one assay is human LPA1 (Homo sapiens, UniProt Q92633). The assay can be described thus: Ca2+ mobilization assay, LPA1 expressed in RH7777 cells. The following applies: for Ki: read-out: LPA1 Ki; for IC50: read-out: LPA1 antagonist IC50. Format: cell-based. A digest of the protocol:
(§1)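 Intracellular Ca2+ mobilization measured in RH7777 cells expressing the human receptor (LPA1, LPA2, LPA3 or LPA5); parental line intrinsically unresponsive to LPA. Both activation and inhibition of LPA responses tested. Quadruplicate tests; EC50, IC50 and Ki derived by sigmoid curve fitting.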
Background: A change in cytosolic calcium serves as a functional read-out for many receptors and channels.

Another assay deals with human LPA2 (Homo sapiens, UniProt Q9HBW0). The assay can be described thus: Ca2+ mobilization assay, LPA2 expressed in RH7777 cells. The class given is cell-based. Particulars: for Ki: read-out: LPA2 Ki; for IC50: read-out: LPA2 antagonist IC50. A digest of the protocol: as §1
Sequence of human LPA2 (Q9HBW0 whole entry): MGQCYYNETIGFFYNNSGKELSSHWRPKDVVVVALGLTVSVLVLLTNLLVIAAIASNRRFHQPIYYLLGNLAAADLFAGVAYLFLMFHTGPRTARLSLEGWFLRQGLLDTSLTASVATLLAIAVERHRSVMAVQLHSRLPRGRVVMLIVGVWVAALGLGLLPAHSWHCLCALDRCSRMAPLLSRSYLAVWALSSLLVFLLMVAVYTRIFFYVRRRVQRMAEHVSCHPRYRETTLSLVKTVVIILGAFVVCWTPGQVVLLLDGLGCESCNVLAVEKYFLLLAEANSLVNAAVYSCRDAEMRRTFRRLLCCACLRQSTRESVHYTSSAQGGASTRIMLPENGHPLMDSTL
For another assay, the target named is T1, human LPA3 (Homo sapiens, UniProt Q9UBY5).
T1 sequence (Q9UBY5 1-353): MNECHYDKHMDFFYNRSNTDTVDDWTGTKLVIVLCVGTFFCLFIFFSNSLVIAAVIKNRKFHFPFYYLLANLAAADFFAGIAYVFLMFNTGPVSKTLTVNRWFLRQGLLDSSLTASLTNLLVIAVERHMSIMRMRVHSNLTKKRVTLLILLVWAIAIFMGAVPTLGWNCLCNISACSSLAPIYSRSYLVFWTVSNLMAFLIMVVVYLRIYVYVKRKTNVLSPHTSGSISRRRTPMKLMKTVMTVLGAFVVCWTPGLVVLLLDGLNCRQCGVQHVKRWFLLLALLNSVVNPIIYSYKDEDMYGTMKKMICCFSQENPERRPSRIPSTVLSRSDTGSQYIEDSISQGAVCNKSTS
The assay can be described thus: Ca2+ mobilization assay, LPA3 expressed in RH7777 cells. The class given is cell-based. Particulars: for LPA3 ligand type / Ki / IC50: Ca2+ mobilization, RH7777 cells; for Ki: read-out: LPA3 Ki; for IC50: read-out: LPA3 antagonist IC50. A digest of the protocol:
as §1

In another assay the target is human LPA4 (Homo sapiens, UniProt Q99677). The assay is described as follows: Ca2+ mobilization assay, LPA4 expressed in CHO cells. Format: cell-based. Particulars: for LPA4 ligand type: Ca2+ mobilization, CHO cells; for LPA4 inhibition: at 30 μmol/L (400 nmol/L LPA).
Sequence of human LPA4 (Q99677 whole entry): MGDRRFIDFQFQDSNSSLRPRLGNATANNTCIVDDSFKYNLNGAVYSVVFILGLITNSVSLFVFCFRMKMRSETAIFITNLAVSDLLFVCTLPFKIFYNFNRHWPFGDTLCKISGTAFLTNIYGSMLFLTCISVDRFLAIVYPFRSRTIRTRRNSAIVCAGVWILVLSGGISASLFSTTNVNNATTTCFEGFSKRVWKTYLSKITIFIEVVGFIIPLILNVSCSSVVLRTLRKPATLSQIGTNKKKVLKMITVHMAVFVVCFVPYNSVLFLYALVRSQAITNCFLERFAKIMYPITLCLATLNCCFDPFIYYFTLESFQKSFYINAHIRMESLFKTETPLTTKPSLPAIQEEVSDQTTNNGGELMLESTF
In a further assay the target is human LPA5 (Homo sapiens, UniProt Q9H1C0). The assay can be described thus: Ca2+ mobilization assay, LPA5 expressed in RH7777 cells. The class given is cell-based. The following applies: for LPA5 ligand type: transiently transfected; for LPA5 E max: at 10 μmol/L. A digest of the protocol:
as §1

For assay [1], the target named is T2, recombinant hemagglutinin-tagged ATX (ATX-HA) (Homo sapiens, UniProt Q13822). The assay is described as follows: ATX assay, hydrolysis of fluorogenic substrate FS-3. Format: biochemical. Particulars: for ATX inhibition: 10 μmol/L, FS-3 substrate 1 μmol/L, 2 h, 37°C; for IC50: read-out: ATX inhibition IC50, FS-3 substrate, 0.01 to 10 μmol/L. A digest of the protocol: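 Mixed with FS-3 (final 1 µmol/L) and test compound (0.01–10 µmol/L) in assay buffer with BSA. Fluorescence read at ex 485/em 538 nm over 2 h, 37°C. The 0–120 min difference was normalized to vehicle; triplicate wells, % inhibition; Student's t test.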

The test system of assay [2] is MDA-MB-231 cells. The assay can be described thus: Scratch wound assay. The class given is cell-based, human. Particulars: for Effect on MDA-MB-231 cell migration: 10 and 40 μmol/L, 24 h.
In assay [3] the test system is MDA-MB-231 cells. The assay can be described thus: In vitro invasion assay through Matrigel-coated transwell membranes. The class given is cell-based, human. Particulars: P < 0.05.
The subject of assay [4] is MDA-MB-231 orthotopic breast tumor xenograft. The assay can be described thus: Orthotopic breast cancer xenograft in nude mice. The class given is in vivo, nu/nu mice. Particulars: for Tumor volume relative to control group: 3 mg/kg i.p., P < 0.01, 1b vs 1a not different (P = 0.16); for Blood vessel density in tumor (CD31 staining): 10 mg/kg i.p. alone, four doses; for Tumor size relative to controls: 10 mg/kg i.p., twice per week for 2 wk, starting 2 wk after cell transplantation. A digest of the protocol:
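Female nu/nu mice, 4–6 wk, anesthetized with ketamine/xylazine i.p. Trypsinized MDA-MB-231 cells in cross-linkable ECM (5 × 10^7 cells/mL) were injected into the fourth mammary fat pad (200 µL; 100 µL in 3 mg/kg study). From 2 wk after implant, i.p. twice weekly for 2 wk; six mice/group; saline control. Arms: test compound 10 mg/kg, Taxol 10 mg/kg, Taxol week 1 then compound week 2; diastereomers 3 mg/kg. Volume = width² × length/2.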

For assay [5], the target named is T2, recombinant hemagglutinin-tagged ATX (ATX-HA). The following applies: at 10 μmol/L; previously observed; cited from earlier work.
The mark [6] stands for this setting: Ca2+ mobilization, RH7777 cells.

Sequence of human LPA5 (Q9H1C0 whole entry): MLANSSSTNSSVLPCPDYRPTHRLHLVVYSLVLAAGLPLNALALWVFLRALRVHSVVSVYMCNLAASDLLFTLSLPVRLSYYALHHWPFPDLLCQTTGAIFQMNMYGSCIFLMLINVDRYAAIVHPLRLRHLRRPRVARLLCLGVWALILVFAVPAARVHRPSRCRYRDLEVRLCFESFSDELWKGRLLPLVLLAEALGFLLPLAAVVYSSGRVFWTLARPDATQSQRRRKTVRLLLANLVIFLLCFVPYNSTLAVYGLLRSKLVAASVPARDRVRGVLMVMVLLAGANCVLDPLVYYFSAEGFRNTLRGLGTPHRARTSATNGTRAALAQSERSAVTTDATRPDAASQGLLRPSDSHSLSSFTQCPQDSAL
Sequence of human LPA1 (Q92633 whole entry): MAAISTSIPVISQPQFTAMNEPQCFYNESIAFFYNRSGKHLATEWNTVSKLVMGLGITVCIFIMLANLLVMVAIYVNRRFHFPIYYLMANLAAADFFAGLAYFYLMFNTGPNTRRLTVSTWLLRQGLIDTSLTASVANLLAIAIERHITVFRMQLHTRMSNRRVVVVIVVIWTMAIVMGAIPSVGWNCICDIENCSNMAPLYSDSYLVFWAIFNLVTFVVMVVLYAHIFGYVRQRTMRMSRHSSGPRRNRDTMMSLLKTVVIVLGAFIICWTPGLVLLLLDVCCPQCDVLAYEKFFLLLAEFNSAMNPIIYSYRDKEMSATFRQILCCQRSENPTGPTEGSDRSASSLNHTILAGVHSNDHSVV

What is called Ki is the dissociation constant of the complex between target and ligand, obtained from inhibition or displacement. Usually IC50 stands for the concentration that gives 50% inhibition. In the case of `CCCCCCCCCCCCCCCC(=O)OC[C@@H](O)C[C@@H](Br)P(=O)(O)O` [1a], on human LPA1, the LPA1 ligand type entry is recorded as “Antagonist”, the Ki is 273 nM and the IC50 turned out to be 648 nM. Besides, at human LPA2, the LPA2 ligand type result is recorded as “Antagonist”, the Ki came to 250 nM and the IC50 turned out to be 288 nM. For the same molecule, at human LPA3, the LPA3 ligand type result is “Antagonist”, the Ki came to 1830 nM and the IC50 stood at 4440 nM. Further, on human LPA4, the LPA4 ligand type entry is listed as “Antagonist” and the LPA4 inhibition was 35.1%. Further, at human LPA5 (setting [6]), the LPA5 ligand type result is “Partial agonist”. The “LPA5 E max” value on human LPA5 was 64%. In addition, in [1], the ATX inhibition was 98.1 ± 2.3% inhibition (10 μmol/L) and the IC50 was 165 nM. Also, the “Effect on MDA-MB-231 cell migration” value with MDA-MB-231 cells [2] is given as “inhibited the MDA-MB-231 cell migration”. In addition, the “Inhibition of MDA-MB-231 invasion” value in the assay with MDA-MB-231 cells [3] was ~ 52%. The “Tumor volume relative to control group” value in assay [4] is given as “significantly decreased the tumor volume”.
The term EC50 denotes the concentration at which the effect is half-maximal. With `CCCCCCCCCCCCCCCC(=O)OCC(O)CC(Br)P(=O)(O)O` (stereo not drawn) [compound 1, palmitoyl α-bromomethylenephosphonate], on human LPA1, the LPA1 ligand type entry is listed as “Antagonist”, the inhibition constant Ki came out at 805 nM and the IC50 turned out to be 4520 nM. Moreover, at human LPA2, the LPA2 ligand type entry is recorded as “Antagonist”, the Ki came out at 245 nM and the IC50 was 468 nM. The LPA3 ligand type entry on human LPA3 is “Antagonist”. The LPA3 inhibition at human LPA3 (at 30 μmol/L (200 nmol/L LPA)) is recorded as 71.3%. Further, on human LPA4, the LPA4 ligand type entry is “Antagonist” and the LPA4 inhibition worked out at 13.9%. The LPA5 ligand type result at human LPA5 (setting [6]) is recorded as “Partial agonist”. Moreover, the “LPA5 E max” value on human LPA5 was found to be 54%. In addition, at human LPA5 (read-out: LPA5 agonist EC50, Ca2+ mobilization, NS = non-saturated), the EC50 came out at 1280 nM. Besides, the ATX inhibition in [1] is recorded as 102 ± 2.7% inhibition (10 μmol/L). Also, in the assay on MDA-MB-231 cells [2] (data not shown), the “Effect of mixed diastereomers on cell migration” value was “intermediate inhibition of cell migration”. Also, in assay [4], the “Blood vessel density in tumor (CD31 staining)” value is “significantly lower blood vessel density” and the “Tumor size relative to controls” value was “reduction of tumor size relative to controls”. Moreover, the “Blood vessel density in tumor (CD31 staining), sequential treatment” value in assay [4] (Taxol (10 mg/kg, two doses) then BrP-LPA 1 (10 mg/kg, two doses), i.p.) is reported as “statistically different from the control”. The “Tumor size relative to controls, sequential treatment” value in assay [4] (two injections of Taxol (10 mg/kg) week 1, then two injections of BrP-LPA 1 (10 mg/kg) week 2, i.p.) is “reduction of tumor size relative to controls”. For the same molecule, the ATX activity inhibited entry in assay [5] is listed as “over 98%”.
For the molecule `CCCCCCCCCCCCCCCC(=O)OC[C@@H](O)C[C@H](Br)P(=O)(O)O` [1b], at human LPA1, the LPA1 ligand type result was “Antagonist”, the Ki worked out at 752 nM and the IC50 was 2080 nM. In addition, at human LPA2, the LPA2 ligand type result was “Antagonist”, the Ki is 241 nM and the IC50 amounted to 275 nM. In addition, at human LPA3, the LPA3 ligand type entry was “Antagonist”, the Ki turned out to be 623 nM and the IC50 was found to be 2090 nM. At human LPA4, the LPA4 ligand type entry is “Antagonist” and the LPA4 inhibition was found to be 33.1%. In addition, at human LPA5 (setting [6]), the LPA5 ligand type entry is recorded as “Antagonist”. Further, the Ki on human LPA5 (read-out: LPA5 Ki, Ca2+ mobilization, RH7777 cells) was 376 nM. Also, the IC50 on human LPA5 (read-out: LPA5 antagonist IC50, Ca2+ mobilization, RH7777 cells) came out at 977 nM. Also, in [1], the ATX inhibition is 99.4 ± 2.7 % Inhibition (10 μmol/L) and the IC50 is 22 nM. In addition, the “Decrease of MDA-MB-231 cell migration vs untreated control” value in the assay on MDA-MB-231 cells [2] (40 μmol/L, P < 0.05) came to 57%. Further, the “Effect on MDA-MB-231 cell migration” value in the assay with MDA-MB-231 cells [2] is “inhibited the MDA-MB-231 cell migration”. Further, the “Inhibition of MDA-MB-231 invasion” value in the assay on MDA-MB-231 cells [3] is on record as ~ 52%. Besides, the “Tumor volume relative to control group” value in [4] is listed as “significantly decreased the tumor volume”.
On to `CC(=O)O[C@H]1C(=O)[C@@]2(C)[C@H]([C@H](OC(=O)c3ccccc3)[C@]3(O)C[C@H](OC(=O)[C@H](O)[C@@H](NC(=O)c4ccccc4)c4ccccc4)C(C)=C1C3(C)C)[C@]1(OC(C)=O)CO[C@@H]1C[C@@H]2O` [Taxol, reference compound], for which, in [4], the “Blood vessel density in tumor (CD31 staining)” value was “statistically different from the control” and the “Tumor size relative to controls” value is “reduction of tumor size relative to controls”.
